# Data reported in article PMC5656813 (Arthritis & Rheumatology (Hoboken, N.j.), 2017).
# Tested on: RA patients with an inadequate response to MTX
# Experiment: Study 2
# Type: in vivo, human
# Conditions: for ACR20 responders at week 4 / ACR50 responders at week 4 / DAS28‐CRP, mean change from baseline at week 4 / EULAR cumulative score, good/moderate, at week 4 / HAQ DI score, mean change from baseline at week 4 / Patient's assessment of pain, mean change from baseline at week 4 / Patient's global assessment of disease activity, mean change from baseline at week 4 / Physician's global assessment of disease activity, mean change from baseline at week 4 / Remission rate (DAS28‐CRP <2.6) at week 4 / SJC66, mean change from baseline at week 4 / Serum CRP, mean change from baseline at week 4 / TJC68, mean change from baseline at week 4: study 2
# Outline: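 Randomized, double-blind, placebo-controlled dose-ranging trial: 91 RA patients, 19 sites in 4 countries, 1:1:1:1:1 allocation. Patients had MTX for ≥12 weeks and a stable 7.5–25 mg/week dose for ≥4 weeks, continued throughout. Oral capsules once daily at 30, 75, 150 or 300 mg for 4 weeks. Read-outs: ACR responses, DAS28-CRP and HAQ DI change from baseline at week 4. Intent-to-treat population.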
compound,measurement,setting,value
O=C(Nc1nc2cccc(-c3ccc(CN4CCS(=O)(=O)CC4)cc3)n2n1)C1CC1 [Filgotinib],ACR20 responders at week 4,30 mg once daily,6 (35.3) no. (%)
same,ACR50 responders at week 4,30 mg once daily,2 (11.8) no. (%)
same,"DAS28‐CRP, mean change from baseline at week 4",30 mg once daily,−1.08
same,"EULAR cumulative score, good/moderate, at week 4",30 mg once daily,58.8%
same,"HAQ DI score, mean change from baseline at week 4",30 mg once daily,−0.15
same,"Patient's assessment of pain, mean change from baseline at week 4",30 mg once daily,−7.41 0–10‐cm VAS
same,"Patient's global assessment of disease activity, mean change from baseline at week 4",30 mg once daily,−11.88 0–10‐cm VAS
same,"Physician's global assessment of disease activity, mean change from baseline at week 4",30 mg once daily,−9.76 0–10‐cm VAS
same,Remission rate (DAS28‐CRP <2.6) at week 4,30 mg once daily,2 (11.8) no. (%)
same,"SJC66, mean change from baseline at week 4",30 mg once daily,−6.24
same,"Serum CRP, mean change from baseline at week 4",30 mg once daily,-13.28 mg/L
same,"TJC68, mean change from baseline at week 4",30 mg once daily,−10.18
same,ACR20 responders at week 4,75 mg once daily,12 (54.5) no. (%)
same,ACR50 responders at week 4,75 mg once daily,6 (27.3) no. (%)
same,"DAS28‐CRP, mean change from baseline at week 4",75 mg once daily,−1.72
same,"EULAR cumulative score, good/moderate, at week 4",75 mg once daily,68.2%
same,"HAQ DI score, mean change from baseline at week 4",75 mg once daily,−0.47
same,"Patient's assessment of pain, mean change from baseline at week 4",75 mg once daily,−21.27 0–10‐cm VAS
same,"Patient's global assessment of disease activity, mean change from baseline at week 4",75 mg once daily,−21.00 0–10‐cm VAS
same,"Physician's global assessment of disease activity, mean change from baseline at week 4",75 mg once daily,−27.09 0–10‐cm VAS
same,Remission rate (DAS28‐CRP <2.6) at week 4,75 mg once daily,3 (13.6) no. (%)
same,"SJC66, mean change from baseline at week 4",75 mg once daily,−8.42
same,"Serum CRP, mean change from baseline at week 4",75 mg once daily,-15.09 mg/L
same,"TJC68, mean change from baseline at week 4",75 mg once daily,−13.72
same,ACR20 responders at week 4,150 mg once daily,6 (40.0) no. (%)
same,ACR50 responders at week 4,150 mg once daily,0 no. (%)
same,"DAS28‐CRP, mean change from baseline at week 4",150 mg once daily,−1.80
same,"EULAR cumulative score, good/moderate, at week 4",150 mg once daily,66.7%
same,"HAQ DI score, mean change from baseline at week 4",150 mg once daily,−0.26
same,"Patient's assessment of pain, mean change from baseline at week 4",150 mg once daily,−14.07 0–10‐cm VAS
same,"Patient's global assessment of disease activity, mean change from baseline at week 4",150 mg once daily,−12.33 0–10‐cm VAS
same,"Physician's global assessment of disease activity, mean change from baseline at week 4",150 mg once daily,−24.87 0–10‐cm VAS
same,Remission rate (DAS28‐CRP <2.6) at week 4,150 mg once daily,0 no. (%)
same,"SJC66, mean change from baseline at week 4",150 mg once daily,−10.52
same,"Serum CRP, mean change from baseline at week 4",150 mg once daily,-20.50 mg/L
same,"TJC68, mean change from baseline at week 4",150 mg once daily,−14.85
same,patients achieving remission (DAS28‐CRP <2.6),"300 mg group, within 4 weeks",up to 25%
same,ACR20 responders at week 4,300 mg once daily,13 (65.0) no. (%)
same,ACR50 responders at week 4,300 mg once daily,9 (45.0) no. (%)
same,"DAS28‐CRP, mean change from baseline at week 4",300 mg once daily,−2.25
same,"EULAR cumulative score, good/moderate, at week 4",300 mg once daily,80.0%
same,"HAQ DI score, mean change from baseline at week 4",300 mg once daily,−0.68
same,"Patient's assessment of pain, mean change from baseline at week 4",300 mg once daily,−29.85 0–10‐cm VAS
same,"Patient's global assessment of disease activity, mean change from baseline at week 4",300 mg once daily,−25.85 0–10‐cm VAS
same,"Physician's global assessment of disease activity, mean change from baseline at week 4",300 mg once daily,−29.20 0–10‐cm VAS
same,Remission rate (DAS28‐CRP <2.6) at week 4,300 mg once daily,5 (25.0) no. (%)
same,"SJC66, mean change from baseline at week 4",300 mg once daily,−8.48
same,"Serum CRP, mean change from baseline at week 4",300 mg once daily,-20.98 mg/L
same,"TJC68, mean change from baseline at week 4",300 mg once daily,−14.68
same,patients achieving an ACR20 response,"study 2, 300 mg, week 4",65%
